The source made the active and inactive calls. The rule behind the calls is not given here.
Columns and labels:
[1] = system: MCF7; experiment: Growth inhibition of human MCF7 cells after 72 hrs by CCK8 assay; type: functional, cell-based; conditions: MCF7, 72 h
How it was run: (§1)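 Cells were seeded at 2000–3000 per well and grown 24 h in serum-containing medium. They were then exposed to serially diluted compound for 72 h at 37 °C, 5% CO2. CCK8 reagent was added for 1–4 h and absorbance read at 450 nm. Inhibition = (AC − AS)/(AC − Ab) × 100%. IC50 is the average of at least three independent determinations.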

[2] = system: T47D; experiment: Growth inhibition of human T47D cells after 72 hrs by CCK8 assay; type: functional, cell-based; how it was run: as §1
[3] = system: MDA-MB-231; experiment: Growth inhibition of human MDA-MB-231 cells after 72 hrs by CCK8 assay; type: functional, cell-based; conditions: MDA-MB-231, 72 h; how it was run: as §1
[4] = system: HeLa; experiment: Growth inhibition of human HeLa cells after 72 hrs by CCK8 assay; type: functional, cell-based; how it was run: as §1
[5] = system: SiHa; experiment: Growth inhibition of human SiHa cells after 72 hrs by CCK8 assay; type: functional, cell-based; how it was run: as §1
[6] = system: SK-OV-3; experiment: Growth inhibition of human SKOV3 cells after 72 hrs by CCK8 assay; type: functional, cell-based; conditions: SK-OV-3, 72 h; how it was run: as §1
[7] = system: OVCAR-5; experiment: Growth inhibition of human OVCAR5 cells after 72 hrs by CCK8 assay; type: functional, cell-based; conditions: OVCAR-5, 72 h; how it was run: as §1
[8] = system: NCI-H460; experiment: Growth inhibition of human H460 cells after 72 hrs by CCK8 assay; type: functional, cell-based; conditions: NCI-H460, 72 h; how it was run: as §1
[9] = system: T47D; experiment: Cell cycle arrest in human T47D cells assessed as decrease in S-phase at 0.5 uM after 24 hrs by propidium iodide-staining based flow cytometric analysis; type: functional
How it was run: (§2)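 Cells were seeded at 5 × 10^5 cells/mL. At 24 h after plating they were treated with increasing concentrations for 24 h, washed in PBS, and fixed in ice-cold 70% ethanol for at least 24 h. They were stained with propidium iodide plus RNase A for 30 min at 37 °C and analysed by flow cytometry for phase distribution.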

[10] = system: T47D; experiment: Cell cycle arrest in human T47D cells assessed as accumulation at G0/G1 phase at 0.5 uM after 24 hrs by propidium iodide-staining based flow cytometric analysis; type: functional; how it was run: as §2
[11] = system: MCF7; experiment: Cell cycle arrest in human MCF7 cells assessed as decrease in S-phase at 0.5 uM after 24 hrs by propidium iodide-staining based flow cytometric analysis; type: functional; how it was run: as §2
[12] = system: MCF7; experiment: Cell cycle arrest in human MCF7 cells assessed as accumulation at G0/G1 phase at 0.5 uM after 24 hrs by propidium iodide-staining based flow cytometric analysis; type: functional; how it was run: as §2
[13] = system: MDA-MB-231; experiment: Cell cycle arrest in human MDA-MB-231 cells assessed as decrease in S-phase at 0.5 uM after 24 hrs by propidium iodide-staining based flow cytometric analysis; type: functional; how it was run: as §2
[14] = system: MDA-MB-231; experiment: Cell cycle arrest in human MDA-MB-231 cells assessed as accumulation at G0/G1 phase at 0.5 uM after 24 hrs by propidium iodide-staining based flow cytometric analysis; type: functional; how it was run: as §2
[15] = system: SiHa; experiment: Cell cycle arrest in human SiHa cells assessed as decrease in S-phase at 0.5 uM after 24 hrs by propidium iodide-staining based flow cytometric analysis; type: functional; how it was run: as §2
[16] = system: SiHa; experiment: Cell cycle arrest in human SiHa cells assessed as accumulation at G0/G1 phase at 0.5 uM after 24 hrs by propidium iodide-staining based flow cytometric analysis; type: functional; how it was run: as §2
[17] = system: HeLa; experiment: Cell cycle arrest in human HeLa cells assessed as decrease in S-phase at 1 uM after 24 hrs by propidium iodide-staining based flow cytometric analysis; type: functional; how it was run: as §2
[18] = system: HeLa; experiment: Cell cycle arrest in human HeLa cells assessed as accumulation at G0/G1 phase at 1 uM after 24 hrs by propidium iodide-staining based flow cytometric analysis; type: functional; how it was run: as §2
[19] = system: T47D; experiment: Induction of autophagy in human T47D cells assessed as increase in LC3-2 level at 0.5 uM after 48 hrs by Western blot analysis; type: functional, cell-based
How it was run: (§3)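 Cells treated with test agents at several concentrations for 2 days (48 h). LC3B-II detected by Western blot on lysates, with β-actin as internal control. Membranes blocked in 5% skim milk, primary antibodies at 4 °C overnight, peroxidase-conjugated anti-mouse or anti-rabbit IgG secondary, ECL detection.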

[20] = system: MCF7; experiment: Induction of autophagy in human MCF7 cells assessed as increase in LC3-2 level at 0.5 uM after 48 hrs by Western blot analysis; type: functional, cell-based; how it was run: as §3
[21] = system: MDA-MB-231; experiment: Induction of autophagy in human MDA-MB-231 cells assessed as increase in LC3-2 level at 0.5 uM after 48 hrs by Western blot analysis; type: functional, cell-based; how it was run: as §3
[22] = system: SiHa; experiment: Induction of autophagy in human SiHa cells assessed as increase in LC3-2 level at 1 uM after 48 hrs by Western blot analysis; type: functional, cell-based; how it was run: as §3
[23] = system: HeLa; experiment: Induction of autophagy in human HeLa cells assessed as increase in LC3-2 level at 2 uM after 48 hrs by Western blot analysis; type: functional, cell-based
How it was run: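 Cells were treated for 48 h (2 days) with varying concentrations. Whole-cell lysates were immunoblotted for LC3B-II with β-actin as the internal control. Membranes were blocked in 5% skim milk, incubated with primary antibody overnight at 4 °C, then with peroxidase-conjugated secondary, and developed by ECL.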

[24] = system: T47D; experiment: Induction of autophagy in human T47D cells assessed as increase in LC3-2 puncta level at 0.5 uM after 48 hrs by immunofluorescence staining based microscopic analysis; type: functional, cell-based
How it was run: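 Cells seeded on glass coverslips in complete 1640 or DMEM and incubated with inhibitors at different concentrations for 48 h. Fixed in 4% paraformaldehyde, permeabilized with 0.15% Triton X-100, blocked in 4% BSA/PBS for 1 h at room temperature. Anti-LC3B (1:200) overnight, then FITC-conjugated secondary, DAPI nuclear stain. LC3B-II puncta viewed by fluorescence microscopy.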

[25] = system: T47D; experiment: Antitumor activity against human T47D cells xenografted in BALB/c nude mouse assessed as decrease in tumor growth at 60 mg/kg, po administered via gavage after 3 weeks relative to control; type: functional; conditions: 504 h, read-out: TGI
[26] = system: T47D; experiment: Antitumor activity against human T47D cells xenografted in BALB/c nude mouse assessed as tumor weight at 60 mg/kg, po administered via gavage after 3 weeks (reference value: 1.23 g); type: functional

- IC50 [1]: 4.98 µM
- IC50 [2]: 1.58 µM
- IC50 [3]: > 10 µM
- IC50 [4]: > 10 µM
- IC50 [6]: > 10 µM
- IC50 [7]: > 10 µM
- IC50 [8]: > 10 µM
Compound: CO[C@H]1C[C@@H]2CC[C@@H](C)[C@@](O)(O2)C(=O)C(=O)N2CCCC[C@H]2C(=O)O[C@H]([C@H](C)C[C@@H]2CC[C@@H](O)[C@H](OC)C2)CC(=O)[C@H](C)/C=C(\C)[C@@H](O)[C@@H](OC)C(=O)[C@H](C)C[C@H](C)/C=C/C=C/C=C/1C [SIROLIMUS]
- IC50 [5]: 1.76 µM
- Activity [9]: Active
- Activity [10]: Active
- Activity [11]: Active
- Activity [12]: Active
- Activity [13]: Active
- Activity [14]: Active
- Activity [15]: Active
- Activity [16]: Active
- Activity [17]: Active
- Activity [18]: Active
- Activity [19]: Active
- Activity [20]: Active
- Activity [21]: Active
- Activity [22]: Active
- Activity [23]: Active
- Activity [24]: Dose-dependent effect
- inhibition in vivo at 60 mg/kg [25]: 72.4%
- Activity [26]: 0.36 g
